System in the first data set: not listed separately
Briefly: Cmax in CD1 mouse plasma at 5 mg/kg, po via gavage by HPLC/MS analysis. It is filed as ADME, organism-based. More on the design: dose 5 mg/kg, route oral.
Conditions: not given
A digest of the protocol:
(§1)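 Female CD-1 mice, male SD rats and beagle dogs received 5 mg/kg either iv or by oral gavage. Vehicle was PEG 300/propylene glycol/water (55/25/20, pH 6). Blood was sampled and drug measured by HPLC-MS/MS.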
What is called Cmax is the peak of the concentration-time curve. In the case of `Cc1c(Oc2cnc(C(=O)N[C@@H](CO)CC(F)(F)F)cn2)ccc2c1B(O)OC2`, the Cmax was 2100 ng/mL.

In the case of `CCC[C@H](CO)NC(=O)c1cnc(Oc2ccc3c(c2C)B(O)OC3)cn1`, the highest level (Cmax) was 4000 ng/mL.

As to `Cc1c(Oc2cnc(C(=O)NCCO)cn2)ccc2c1B(O)OC2`, the Cmax was 4300 ng/mL.

`Cc1c(Oc2cnc(C(=O)NC(C)CO)cn2)ccc2c1B(O)OC2` (stereo not given) registered a Cmax of 3800 ng/mL.

System in another data set: not listed separately
Put plainly: Oral bioavailability in CD1 mouse at 5 mg/kg by HPLC/MS analysis. It is filed as ADME, organism-based. As to conditions: in vivo. Put shortly:
(§2)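 Female CD-1 mice, male SD rats or beagle dogs given 5 mg/kg by iv injection or oral gavage. Formulation was PEG300/propylene glycol/water 55/25/20, pH 6. Blood samples analysed by HPLC–MS/MS; parameters include AUC0-inf extrapolated to infinity and terminal half-life.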
In the case of `Cc1c(Oc2cnc(C(=O)N[C@@H](CO)CC(F)(F)F)cn2)ccc2c1B(O)OC2`, the bioavailability worked out at 64%.

As to `CCC[C@H](CO)NC(=O)c1cnc(Oc2ccc3c(c2C)B(O)OC3)cn1`, the bioavailability came out at 103%.

As for `Cc1c(Oc2cnc(C(=O)NCCO)cn2)ccc2c1B(O)OC2`, the bioavailability worked out at 94%.

Consider `Cc1c(Oc2cnc(C(=O)NC(C)CO)cn2)ccc2c1B(O)OC2` (stereo not given), for which the bioavailability was determined as 85%.

System in a further data set: not listed separately
Briefly: Clearance in CD1 mouse at 5 mg/kg, iv by HPLC/MS analysis. Type of data set: ADME, organism-based. As to conditions: in vivo. Put shortly: as §1
What is called clearance is the volume of plasma or blood freed of the substance per unit of time. With `Cc1c(Oc2cnc(C(=O)N[C@@H](CO)CC(F)(F)F)cn2)ccc2c1B(O)OC2`, the clearance was 3.97 mL/min/kg.

On to `CCC[C@H](CO)NC(=O)c1cnc(Oc2ccc3c(c2C)B(O)OC3)cn1`, for which the clearance was 4.05 mL/min/kg.

With `Cc1c(Oc2cnc(C(=O)NCCO)cn2)ccc2c1B(O)OC2`, the clearance is 2.65 mL/min/kg.

Compound `Cc1c(Oc2cnc(C(=O)NC(C)CO)cn2)ccc2c1B(O)OC2` (stereo not given) gave a clearance of 2.13 mL/min/kg.

System in the next data set: not listed separately
Put plainly: AUC (0 to infinity) in CD1 mouse at 5 mg/kg, iv by HPLC/MS analysis. It is filed as ADME, organism-based. Also on record: dose 5 mg/kg, time infinity, route intravenous. As to conditions: in vivo.
Broadly, the AUC(0-inf) is total exposure, with the tail of the curve extrapolated. In the case of `Cc1c(Oc2cnc(C(=O)N[C@@H](CO)CC(F)(F)F)cn2)ccc2c1B(O)OC2`, the AUC(0-inf) was 21000 ng·h/mL.

As for `CCC[C@H](CO)NC(=O)c1cnc(Oc2ccc3c(c2C)B(O)OC3)cn1`, the AUC(0-inf) worked out at 20500 ng·h/mL.

For the compound `Cc1c(Oc2cnc(C(=O)NCCO)cn2)ccc2c1B(O)OC2`, the AUC(0-inf) is 31400 ng·h/mL.

The compound `Cc1c(Oc2cnc(C(=O)NC(C)CO)cn2)ccc2c1B(O)OC2` (stereo not given) had an AUC(0-inf) of 39000 ng·h/mL.

System in the next data set: not listed separately
Put plainly: Terminal half life in CD1 mouse at 5 mg/kg, iv by HPLC/MS analysis. It is filed as ADME, organism-based. The following applies: in vivo, read-out: beta t1/2 (converted). A digest of the protocol:
as §2
For the compound `Cc1c(Oc2cnc(C(=O)N[C@@H](CO)CC(F)(F)F)cn2)ccc2c1B(O)OC2`, the half-life was 3 h.

For the compound `CCC[C@H](CO)NC(=O)c1cnc(Oc2ccc3c(c2C)B(O)OC3)cn1`, the half-life was 4.2 h.

On to `Cc1c(Oc2cnc(C(=O)NCCO)cn2)ccc2c1B(O)OC2`, for which the half-life is 3 h.

On to `Cc1c(Oc2cnc(C(=O)NC(C)CO)cn2)ccc2c1B(O)OC2` (stereo not given), for which the half-life is 3.1 h.

Another data set relates to Plasmodium berghei. Briefly: Antimalarial activity against Plasmodium berghei infected in Swiss Webster mouse assessed as mouse survival rate at 200 mg/kg administered once daily via oral gavage for 4 consecutive days beginning 1 hr after infection measured on day 5 post infection relative to control. It is filed as functional.
Conditions: not given
A digest of the protocol: (§3)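 P. berghei-infected erythrocytes taken from a previously infected mouse were injected intraperitoneally. Oral dosing, once daily for 4 consecutive days, began 1 h after infection, in polyethylene glycol 300/propylene glycol/water (55/25/20 by weight). Chloroquine at 30 mg/kg was the positive control, with a vehicle-only group. Percent survival was recorded daily from day 4 to day 20.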
For `CCC[C@H](CO)NC(=O)c1cnc(Oc2ccc3c(c2C)B(O)OC3)cn1`, the survival at 200 mg/kg stood at 100%.

On to `Cc1c(Oc2cnc(C(=O)NCCO)cn2)ccc2c1B(O)OC2`, for which the survival at 200 mg/kg amounted to 100%.

A further data set has as its system Plasmodium berghei. Put plainly: Antimalarial activity against Plasmodium berghei infected in Swiss Webster mouse assessed as mouse survival rate at 200 mg/kg administered once daily via oral gavage for 4 consecutive days beginning 1 hr after infection measured on day 6 post infection relative to control. Type of data set: functional.
Conditions: not given
A digest of the protocol:
as §3
`CCC[C@H](CO)NC(=O)c1cnc(Oc2ccc3c(c2C)B(O)OC3)cn1`: the survival at 200 mg/kg is 100%.

Turning to `Cc1c(Oc2cnc(C(=O)NCCO)cn2)ccc2c1B(O)OC2`, the survival at 200 mg/kg was 100%.

The test system of the next data set is Plasmodium berghei. Briefly: Antimalarial activity against Plasmodium berghei infected in Swiss Webster mouse assessed as mouse survival rate at 200 mg/kg administered once daily via oral gavage for 4 consecutive days beginning 1 hr after infection measured on day 7 post infection relative to control. Type of data set: functional.
Conditions: not given
Put shortly:
as §3
In the case of `CCC[C@H](CO)NC(=O)c1cnc(Oc2ccc3c(c2C)B(O)OC3)cn1`, the survival at 200 mg/kg came out at 100%.

Take `Cc1c(Oc2cnc(C(=O)NCCO)cn2)ccc2c1B(O)OC2`: the survival at 200 mg/kg is 100%.

For another data set, the system named is Plasmodium berghei. Put plainly: Antimalarial activity against Plasmodium berghei infected in Swiss Webster mouse assessed as mouse survival rate at 200 mg/kg administered once daily via oral gavage for 4 consecutive days beginning 1 hr after infection measured on day 8 post infection relative to control.
Conditions: not given
It is filed as functional. Put shortly:
as §3
Turning to `CCC[C@H](CO)NC(=O)c1cnc(Oc2ccc3c(c2C)B(O)OC3)cn1`, the survival at 200 mg/kg is 100%.

Take `Cc1c(Oc2cnc(C(=O)NCCO)cn2)ccc2c1B(O)OC2`: the survival at 200 mg/kg is 80%.

The next data set concerns Plasmodium berghei. Put plainly: Antimalarial activity against Plasmodium berghei infected in Swiss Webster mouse assessed as mouse survival rate at 200 mg/kg administered once daily via oral gavage for 4 consecutive days beginning 1 hr after infection measured on day 9 post infection relative to control. Type of data set: functional.
Conditions: not given
Put shortly: as §3
On to `CCC[C@H](CO)NC(=O)c1cnc(Oc2ccc3c(c2C)B(O)OC3)cn1`, for which the survival at 200 mg/kg turned out to be 100%.

`Cc1c(Oc2cnc(C(=O)NCCO)cn2)ccc2c1B(O)OC2`: the survival at 200 mg/kg came out at 80%.

A further data set concerns Plasmodium berghei. Put plainly: Antimalarial activity against Plasmodium berghei infected in Swiss Webster mouse assessed as mouse survival rate at 200 mg/kg administered once daily via oral gavage for 4 consecutive days beginning 1 hr after infection measured on day 10 post infection relative to control. It is filed as functional.
Conditions: not given
Put shortly: as §3
In the case of `CCC[C@H](CO)NC(=O)c1cnc(Oc2ccc3c(c2C)B(O)OC3)cn1`, the survival at 200 mg/kg was 100%.

Take `Cc1c(Oc2cnc(C(=O)NCCO)cn2)ccc2c1B(O)OC2`: the survival at 200 mg/kg came out at 0%.

The test system of the next data set is Plasmodium berghei. Briefly: Antimalarial activity against Plasmodium berghei infected in Swiss Webster mouse assessed as mouse survival rate at 200 mg/kg administered once daily via oral gavage for 4 consecutive days beginning 1 hr after infection measured on day 11 post infection relative to control. Type of data set: functional.
Conditions: not given
Put shortly: as §3
Consider `CCC[C@H](CO)NC(=O)c1cnc(Oc2ccc3c(c2C)B(O)OC3)cn1`, for which the survival at 200 mg/kg turned out to be 100%.

The next data set relates to Plasmodium berghei. Briefly: Antimalarial activity against Plasmodium berghei infected in Swiss Webster mouse assessed as mouse survival rate at 200 mg/kg administered once daily via oral gavage for 4 consecutive days beginning 1 hr after infection measured on day 12 post infection relative to control. Type of data set: functional.
Conditions: not given
A digest of the protocol:
as §3
Take `CCC[C@H](CO)NC(=O)c1cnc(Oc2ccc3c(c2C)B(O)OC3)cn1`: the survival at 200 mg/kg was 100%.

The next data set concerns Plasmodium berghei. Briefly: Antimalarial activity against Plasmodium berghei infected in Swiss Webster mouse assessed as mouse survival rate at 200 mg/kg administered once daily via oral gavage for 4 consecutive days beginning 1 hr after infection measured on day 13 post infection relative to control. It is filed as functional.
Conditions: not given
A digest of the protocol:
as §3
In the case of `CCC[C@H](CO)NC(=O)c1cnc(Oc2ccc3c(c2C)B(O)OC3)cn1`, the survival at 200 mg/kg was found to be 100%.

A further data set deals with Plasmodium berghei. Briefly: Antimalarial activity against Plasmodium berghei infected in Swiss Webster mouse assessed as mouse survival rate at 200 mg/kg administered once daily via oral gavage for 4 consecutive days beginning 1 hr after infection measured on day 14 post infection relative to control.
Conditions: not given
It is filed as functional. A digest of the protocol:
as §3
On to `CCC[C@H](CO)NC(=O)c1cnc(Oc2ccc3c(c2C)B(O)OC3)cn1`, for which the survival at 200 mg/kg was 100%.

For another data set, the system named is Plasmodium berghei. Put plainly: Antimalarial activity against Plasmodium berghei infected in Swiss Webster mouse assessed as mouse survival rate at 200 mg/kg administered once daily via oral gavage for 4 consecutive days beginning 1 hr after infection measured on day 15 post infection relative to control.
Conditions: not given
Type of data set: functional. A digest of the protocol:
as §3
With `CCC[C@H](CO)NC(=O)c1cnc(Oc2ccc3c(c2C)B(O)OC3)cn1`, the survival at 200 mg/kg worked out at 100%.

In a further data set the test system is Plasmodium berghei. Briefly: Antimalarial activity against Plasmodium berghei infected in Swiss Webster mouse assessed as mouse survival rate at 200 mg/kg administered once daily via oral gavage for 4 consecutive days beginning 1 hr after infection measured from day 16 to day 19 post infection relative to control. It is filed as functional.
Conditions: not given
Put shortly:
as §3
As for `CCC[C@H](CO)NC(=O)c1cnc(Oc2ccc3c(c2C)B(O)OC3)cn1`, the survival at 200 mg/kg amounted to 100%.

A further data set relates to Plasmodium berghei. Briefly: Antimalarial activity against Plasmodium berghei infected in Swiss Webster mouse assessed as mouse survival rate at 200 mg/kg administered once daily via oral gavage for 4 consecutive days beginning 1 hr after infection measured on day 20 post infection relative to control.
Conditions: not given
Type of data set: functional. Put shortly: as §3
Regarding `CCC[C@H](CO)NC(=O)c1cnc(Oc2ccc3c(c2C)B(O)OC3)cn1`, the survival at 200 mg/kg stood at 100%.

Another data set has as its system Plasmodium falciparum. Put plainly: Antimalarial activity against Plasmodium falciparum 3D7 0087/N9 infected in NOD/SCID IL2R gamma null mouse assessed as compound concentration in whole blood require to reduce parasitemia in peripheral blood administered once daily via oral gavage for 4 consecutive days measured on day 7 post infection. Type of data set: functional.
Conditions: not given
Take `CCC[C@H](CO)NC(=O)c1cnc(Oc2ccc3c(c2C)B(O)OC3)cn1`: the AUCED90 turned out to be 7.45 µg.hr/ml/day.

For the origin of these results see ChEMBL document CHEMBL4038305, “Benzoxaborole Antimalarial Agents. Part 5. Lead Optimization of Novel Amide Pyrazinyloxy Benzoxaboroles and Identification of a Preclinical Candidate” (J Med Chem, 2017).
